Measured values reported in ChEMBL document CHEMBL2390884, “Design, synthesis and antiproliferative activity studies of novel 1,2,3-triazole-dithiocarbamate-urea hybrids” (Eur J Med Chem, 2013).
pIC50: −log10 of the molar value. Active and inactive are the calls of the source. No cut-off for these calls is given here.

Experiments:
MGC-803 [1] = test: Induction of apoptosis in human MGC803 cells at 0.25 to 1 uM after 12 hrs by AnnexinV-FITC/propidium iodide staining-based flow cytometry (reference value: 2.8 %); type: functional
SMMC-7721 = test: Cytotoxicity against human SMMC7721 cells after 72 hrs by MTT assay; type: functional, cell-based; conditions: SMMC-7721, 72 h
MGC-803 [2] = test: Cell cycle arrest in human MGC803 cells assessed as accumulation at G2/M phase at 1 uM after 24 hrs by propidium iodide staining-based flow cytometry; type: functional
In short: (§1)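 Exponentially growing MGC-803 cells (5×10^5) treated at 0, 0.25, 0.5 or 1.0 µmol/L for 12 or 24 h; cells collected, fixed in ice-cold 70% ethanol, treated with buffer containing RNAse A and 0.1% Triton X-100, stained with PI; DNA content analysed by flow cytometry to give percentages of cells in G1, S and G2/M phases.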

MGC-803 [3] = test: Cell cycle arrest in human MGC803 cells assessed as accumulation at S phase at 0.5 uM after 24 hrs by propidium iodide staining-based flow cytometry; type: functional; in short: as §1
MGC-803 [4] = test: Induction of apoptosis in human MGC803 cells assessed as late apoptotic cells at 1 uM after 12 hrs by AnnexinV-FITC/propidium iodide staining-based flow cytometry (reference value: 3.0 %); type: functional
MGC-803 [5] = test: Cell cycle arrest in human MGC803 cells assessed as accumulation at G0/G1 phase at 0.25 uM after 12 hrs by propidium iodide staining-based flow cytometry; type: functional; in short: as §1
MGC-803 [6] = test: Cell cycle arrest in human MGC803 cells assessed as accumulation at G0/G1 phase at 0.25 uM after 24 hrs by propidium iodide staining-based flow cytometry; type: functional; in short: as §1
MGC-803 [7] = test: Induction of apoptosis in human MGC803 cells assessed as viable cells at 0.5 uM after 12 hrs by AnnexinV-FITC/propidium iodide staining-based flow cytometry (reference value: 91.9 %); type: functional; conditions: MGC-803, 12 h, read-out: Activity
MGC-803 [8] = test: Induction of apoptosis in human MGC803 cells assessed as chromatin condensation at 0.25 to 1 uM after 12 hrs by Hoechst 33258 staining-based fluorescence microscopy; type: functional, cell-based
In short: (§2)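 MGC-803 cells seeded at 8×10^3 cells/well, treated 12 h at 0, 0.25, 0.5 or 1.0 µmol/L; cells collected, fixed, stained 20 min with Hoechst 33258, washed with PBS; nuclear shrinkage, chromatin condensation, intense fluorescence and fragmentation scored by fluorescence microscopy.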

MGC-803 [9] = test: Induction of apoptosis in human MGC803 cells assessed as nuclear shrinkage at 0.25 to 1 uM after 12 hrs by Hoechst 33258 staining-based fluorescence microscopy; type: functional, cell-based; in short: as §2
MGC-803 [10] = test: Induction of apoptosis in human MGC803 cells after 12 hrs by AnnexinV-FITC/propidium iodide staining-based flow cytometry; type: functional, cell-based
MGC-803 [11] = test: Cell cycle arrest in human MGC803 cells assessed as accumulation at G2/M phase at 0.25 uM after 12 hrs by propidium iodide staining-based flow cytometry; type: functional; in short: as §1
MGC-803 [12] = test: Cell cycle arrest in human MGC803 cells assessed as reduction in G1 phase accumulation after 12 to 24 hrs by propidium iodide staining-based flow cytometry; type: functional; in short: as §1
MGC-803 [13] = test: Cell cycle arrest in human MGC803 cells assessed as accumulation at G2/M phase at 0.25 uM after 24 hrs by propidium iodide staining-based flow cytometry; type: functional; in short: as §1
MGC-803 [14] = test: Cell cycle arrest in human MGC803 cells assessed as accumulation at G2/M phase at 0.5 uM after 12 hrs by propidium iodide staining-based flow cytometry; type: functional; in short: as §1
MCF7 = test: Cytotoxicity against human MCF7 cells after 72 hrs by MTT assay; type: functional, cell-based; conditions: MCF7, 72 h
MGC-803 [15] = test: Cell cycle arrest in human MGC803 cells assessed as accumulation at G2/M phase after 12 to 24 hrs by propidium iodide staining-based flow cytometry; type: functional; in short: as §1
MGC-803 [16] = test: Induction of apoptosis in human MGC803 cells assessed as late apoptotic cells at 0.5 uM after 12 hrs by AnnexinV-FITC/propidium iodide staining-based flow cytometry (reference value: 3.0 %); type: functional
MGC-803 [17] = test: Cytotoxicity against human MGC803 cells after 72 hrs by MTT assay; type: functional, cell-based; conditions: MGC-803, 72 h
MGC-803 [18] = test: Cell cycle arrest in human MGC803 cells assessed as accumulation at G2/M phase at 0.5 uM after 24 hrs by propidium iodide staining-based flow cytometry; type: functional; in short: as §1
[19] = Cytotoxicity against human EC9706 cells after 72 hrs by MTT assay; type: functional, cell-based; conditions: EC9706, 72 h
MGC-803 [20] = test: Induction of apoptosis in human MGC803 cells assessed as nuclear fragmentation at 0.25 to 1 uM after 12 hrs by Hoechst 33258 staining-based fluorescence microscopy; type: functional, cell-based; in short: as §2
MGC-803 [21] = test: Induction of apoptosis in human MGC803 cells assessed as necrotic cells at 1 uM after 12 hrs by AnnexinV-FITC/propidium iodide staining-based flow cytometry (reference value: 2.4 %); type: functional
MGC-803 [22] = test: Cell cycle arrest in human MGC803 cells assessed as accumulation at S phase at 0.5 uM after 12 hrs by propidium iodide staining-based flow cytometry; type: functional; in short: as §1
MGC-803 [23] = test: Cell cycle arrest in human MGC803 cells assessed as accumulation at G2/M phase at 1 uM after 12 hrs by propidium iodide staining-based flow cytometry; type: functional; in short: as §1
MGC-803 [24] = test: Induction of apoptosis in human MGC803 cells assessed as necrotic cells at 0.5 uM after 12 hrs by AnnexinV-FITC/propidium iodide staining-based flow cytometry (reference value: 2.4 %); type: functional
MGC-803 [25] = test: Induction of apoptosis in human MGC803 cells assessed as viable cells at 0.25 uM after 12 hrs by AnnexinV-FITC/propidium iodide staining-based flow cytometry (reference value: 91.9 %); type: functional; conditions: MGC-803, 12 h, read-out: Activity
MGC-803 [26] = test: Cell cycle arrest in human MGC803 cells assessed as accumulation at G0/G1 phase at 1 uM after 12 hrs by propidium iodide staining-based flow cytometry; type: functional; in short: as §1
MGC-803 [27] = test: Cell cycle arrest in human MGC803 cells assessed as accumulation at S phase at 1 uM after 24 hrs by propidium iodide staining-based flow cytometry; type: functional; in short: as §1
MGC-803 [28] = test: Induction of apoptosis in human MGC803 cells assessed as late apoptotic cells at 0.25 uM after 12 hrs by AnnexinV-FITC/propidium iodide staining-based flow cytometry (reference value: 3.0 %); type: functional
MGC-803 [29] = test: Cell cycle arrest in human MGC803 cells assessed as reduction in S phase accumulation at 0.25 to 1 uM by propidium iodide staining-based flow cytometry; type: functional; conditions: TDE = time-dependent effect; in short: as §1
HEK293 = test: Cytotoxicity against human HEK293 cells up to 70 uM after 72 hrs by MTT assay; type: cell-based; conditions: hek293, 72 h
In short: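 HEK293 cells seeded at 5×10^3 per well, grown 24 h at 37°C, then medium replaced with compound-containing medium over a concentration range; 72 h exposure; MTT (5 mg/mL stock) added for 4 h at 37°C, formazan dissolved in DMSO, absorbance read at 570 nm. Triplicate per concentration, experiment repeated three times.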

MGC-803 [30] = test: Cell cycle arrest in human MGC803 cells assessed as reduction in G1 phase accumulation at 0.25 to 1 uM by propidium iodide staining-based flow cytometry; type: functional; conditions: TDE = time-dependent effect; in short: as §1
MGC-803 [31] = test: Cell cycle arrest in human MGC803 cells assessed as accumulation at S phase at 0.25 uM after 12 hrs by propidium iodide staining-based flow cytometry; type: functional; in short: as §1

In the case of CC(C)NC(=O)N1CCN(C(=S)SCc2cn(Cc3ccc(F)cc3)nn2)CC1, the Activity (MGC-803 [1]) was 31.4%, the pIC50 (SMMC-7721) was 5.22 and the Activity (MGC-803 [2]) was 79.02%. It also gave an Activity (MGC-803 [3]) of 20.57%, an Activity (MGC-803 [4]) of 2.4% and an Activity (MGC-803 [5]) of 37.35%. The Activity (MGC-803 [6]) was 13.78%, the viability at 0.5 µM (MGC-803 [7]) was 80.1% and the Activity (MGC-803 [8]) was “Active”. For the same molecule, the Activity (MGC-803 [9]) was “Active”, the Activity (MGC-803 [10]) was “Dose-dependent effect” and the Activity (MGC-803 [11]) was 20.84%. The Activity (MGC-803 [12]) was “Dose-dependent effect”, the Activity (MGC-803 [13]) was 58.94% and the Activity (MGC-803 [14]) was 46.86%. The pIC50 (MCF7) was 5.78, the Activity (MGC-803 [15]) was “Dose-dependent effect” and the Activity (MGC-803 [16]) was 1.8%. The pIC50 (MGC-803 [17]) was 6.12, the Activity (MGC-803 [18]) was 69.88% and the pIC50 [19] was 4.91. The Activity (MGC-803 [20]) was “Active”, the Activity (MGC-803 [21]) was 1.2% and the Activity (MGC-803 [22]) was 32.65%. For the same molecule, the Activity (MGC-803 [23]) was 68.68%, the Activity (MGC-803 [24]) was 0.8% and the viability at 0.25 µM (MGC-803 [25]) was 88.1%. The Activity (MGC-803 [26]) was 3.62%, the Activity (MGC-803 [27]) was 15.91% and the Activity (MGC-803 [28]) was 2.2%. For the same molecule, the Activity (MGC-803 [29]) was “tde”, the Activity (HEK293) was “Non-toxic” and the Activity (MGC-803 [30]) was “tde”. For the same molecule, the Activity (MGC-803 [31]) was 40.91%.
